Key:
K562 [1] = experiment: Growth inhibition of human K562 cells assessed as cell growth at 10^-4 M incubated for 48 hrs by sulforhodamine B assay relative to control; type: functional; details: K562, 48 h, read-out: Activity
HCT-15 = experiment: Growth inhibition of human HCT15 cells assessed as cell growth at 10^-7 M incubated for 48 hrs by sulforhodamine B assay relative to control; type: functional; details: HCT-15, 48 h, read-out: Activity
CCRF-CEM = experiment: Growth inhibition of human CCRF-CEM cells assessed as cell growth at 10^-4 M incubated for 48 hrs by sulforhodamine B assay relative to control; type: functional; details: read-out: Activity
OVCAR-5 = experiment: Growth inhibition of human OVCAR5 cells assessed as cell growth at 10^-5 M incubated for 48 hrs by sulforhodamine B assay relative to control; type: functional; details: OVCAR-5, 48 h, read-out: Activity
ACHN = experiment: Growth inhibition of human ACHN cells assessed as cell growth at 10^-7 M incubated for 48 hrs by sulforhodamine B assay relative to control; type: functional; details: read-out: Activity
K562 [2] = experiment: Growth inhibition of human K562 cells assessed as cell growth at 10^-6 M incubated for 48 hrs by sulforhodamine B assay relative to control; type: functional; details: K562, 48 h, read-out: Activity
SK-MEL-5 = experiment: Growth inhibition of human SK-MEL-5 cells assessed as cell growth at 10^-6 M incubated for 48 hrs by sulforhodamine B assay relative to control; type: functional; details: SK-MEL-5, 48 h, read-out: Activity
SNB-19 = experiment: Growth inhibition of human SNB19 cells assessed as cell growth at 10^-8 M incubated for 48 hrs by sulforhodamine B assay relative to control; type: functional; details: SNB-19, 48 h, read-out: Activity
M14 [3] = experiment: Cytotoxicity against human M14 cells after 48 hrs by SRB assay; type: functional; details: M14, 48 h
SR = experiment: Growth inhibition of human SR cells assessed as cell growth at 10^-7 M incubated for 48 hrs by sulforhodamine B assay relative to control; type: functional; details: read-out: Activity
MCF7 = experiment: Growth inhibition of human MCF7 cells assessed as cell growth at 10^-5 M incubated for 48 hrs by sulforhodamine B assay relative to control; type: functional; details: MCF7, 48 h, read-out: Activity
SF-295 = experiment: Growth inhibition of human SF295 cells assessed as cell growth at 10^-6 M incubated for 48 hrs by sulforhodamine B assay relative to control; type: functional; details: SF-295, 48 h, read-out: Activity
HCT-116 [4] = experiment: Growth inhibition of human HCT116 cells assessed as cell growth at 10^-6 M incubated for 48 hrs by sulforhodamine B assay relative to control; type: functional; details: HCT-116, 48 h, read-out: Activity
UACC-257 [5] = experiment: Growth inhibition of human UACC257 cells assessed as cell growth at 10^-5 M incubated for 48 hrs by sulforhodamine B assay relative to control; type: functional; details: UACC-257, 48 h, read-out: Activity
Malme-3M = experiment: Cytotoxicity against human MALME-3M cells after 48 hrs by SRB assay; type: functional
HCT-116 [6] = experiment: Growth inhibition of human HCT116 cells assessed as cell growth at 10^-8 M incubated for 48 hrs by sulforhodamine B assay relative to control; type: functional; details: HCT-116, 48 h, read-out: Activity
HMEC-1 = experiment: Antiproliferative activity against HMEC1 cells after 4 days by Coulter counter method; type: cell-based; details: Homo sapiens, HMEC-1, 96 h
Method in brief: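 Primary HUVEC, primary HMVEC-d and the HMEC-1 line seeded at 20,000 cells/well in gelatin-coated plates in EC growth medium (EGM2). After overnight incubation, 5-fold compound dilutions added. Cells proliferated four days with compound, then trypsinized and counted by Coulter counter to derive IC₅₀.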

M14 [7] = experiment: Growth inhibition of human M14 cells assessed as cell growth at 10^-7 M incubated for 48 hrs by sulforhodamine B assay relative to control; type: functional; details: M14, 48 h, read-out: Activity
A498 [8] = experiment: Growth inhibition of human A498 cells assessed as cell growth at 10^-6 M incubated for 48 hrs by sulforhodamine B assay relative to control; type: functional; details: A498, 48 h, read-out: Activity
EKVX = experiment: Growth inhibition of human EKVX cells assessed as cell growth at 10^-8 M incubated for 48 hrs by sulforhodamine B assay relative to control; type: functional; details: read-out: Activity
NCI/ADR-RES = experiment: Growth inhibition of human NCI/ADR-RES cells assessed as cell growth at 10^-5 M incubated for 48 hrs by sulforhodamine B assay relative to control; type: functional; details: read-out: Activity
SNB-75 = experiment: Growth inhibition of human SNB75 cells assessed as cell growth at 10^-7 M incubated for 48 hrs by sulforhodamine B assay relative to control; type: functional; details: SNB-75, 48 h, read-out: Activity
L1210 = experiment: Antiproliferative activity against mouse L1210 cells after 48 hrs by Coulter counter method; type: functional, cell-based; details: L1210, 48 h
Method in brief: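 Cell count assay in 96-well microtiter plates; (5–7.5) × 10⁴ tumor cells per well plus test compound. Cells proliferated at 37 °C in humidified CO₂-controlled atmosphere, 48 h for murine leukemia L1210, 72 h for human lymphocytic CEM and cervix carcinoma HeLa. Counted by Coulter counter; IC₅₀ is the concentration that inhibits proliferation by 50%.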

A498 [9] = experiment: Cytotoxicity against human A498 cells after 48 hrs by SRB assay; type: functional; details: A498, 48 h
SK-MEL-2 = experiment: Cytotoxicity against human SK-MEL-2 cells after 48 hrs by SRB assay; type: functional; details: SK-MEL-2, 48 h
RXF 393 = experiment: Growth inhibition of human RXF393 cells assessed as cell growth at 10^-8 M incubated for 48 hrs by sulforhodamine B assay relative to control; type: functional; details: RXF 393, 48 h, read-out: Activity
PC-3 = experiment: Growth inhibition of human PC3 cells assessed as cell growth at 10^-8 M incubated for 48 hrs by sulforhodamine B assay relative to control; type: functional; details: PC-3, 48 h, read-out: Activity
SK-OV-3 = experiment: Growth inhibition of human SKOV3 cells assessed as cell growth at 10^-8 M incubated for 48 hrs by sulforhodamine B assay relative to control; type: functional; details: SK-OV-3, 48 h, read-out: Activity
COLO 205 = experiment: Cytotoxicity against human COLO205 cells after 48 hrs by SRB assay; type: functional; details: COLO 205, 48 h
UACC-257 [10] = experiment: Growth inhibition of human UACC257 cells assessed as cell growth at 10^-6 M incubated for 48 hrs by sulforhodamine B assay relative to control; type: functional; details: UACC-257, 48 h, read-out: Activity
[11] = read-out: LC50 (the source's name)

## C#C[C@@]1(O)[C@@H](CO)O[C@@H](n2cc(I)c3c(N)ncnc32)[C@@H]1O
K562 [1]
  growth at 100 µM: 7 to 8%
HCT-15
  growth at 0.1 µM: 51 to 60%
CCRF-CEM
  growth at 100 µM: 2 to 8%
OVCAR-5
  growth at 10 µM: 2 to 6%
ACHN
  growth at 0.1 µM: 72%
K562 [2]
  growth at 1 µM: 17 to 22%
SK-MEL-5
  growth at 1 µM: 14 to 26%
SNB-19
  growth at 0.01 µM: 88 to 92%
M14 [3]; read-out: GI50
  GI50: 393 to 611 nM
M14 [3]; [11]
  CC50: 55500 to 100000 nM
M14 [3]; read-out: TGI
  TGI: 8470 to 10700 nM
SR
  growth at 0.1 µM: 60 to 86%
MCF7
  growth at 10 µM: 1 to 5%
SF-295
  growth at 1 µM: 31 to 35%
HCT-116 [4]
  growth at 1 µM: 5 to 6%
UACC-257 [5]
  growth at 10 µM: 6 to 7%
Malme-3M; read-out: GI50
  GI50: 525 to 1300 nM
Malme-3M; [11]
  CC50: > 100000 nM
Malme-3M; read-out: TGI
  TGI: 2760 to 4160 nM
HCT-116 [6]
  growth at 0.01 µM: 83 to 95%
HMEC-1
  IC50: 18 nM
M14 [7]
  growth at 0.1 µM: 67 to 75%
A498 [8]
  growth at 1 µM: 1 to 29%
EKVX
  growth at 0.01 µM: 79 to 90%
NCI/ADR-RES
  growth at 10 µM: -4%
SNB-75
  growth at 0.1 µM: 81 to 83%
L1210
  IC50: 56 nM
A498 [9]; read-out: GI50
  GI50: 211 to 453 nM
A498 [9]; [11]
  CC50: 4690 to 6400 nM
A498 [9]; read-out: TGI
  TGI: 1030 to 1980 nM
SK-MEL-2; read-out: GI50
  GI50: 177 to 321 nM
SK-MEL-2; [11]
  CC50: 7770 to 100000 nM
SK-MEL-2; read-out: TGI
  TGI: 1590 to 1950 nM
RXF 393
  growth at 0.01 µM: 94 to 102%
PC-3
  growth at 0.01 µM: 81 to 84%
SK-OV-3
  growth at 0.01 µM: 60 to 85%
COLO 205; read-out: GI50
  GI50: 44.8 to 170 nM
COLO 205; [11]
  CC50: 4780 to 6740 nM
COLO 205; read-out: TGI
  TGI: 393 to 1270 nM
UACC-257 [10]
  growth at 1 µM: 72 to 79%

— ChEMBL document CHEMBL4270599, “Synthesis of a 3'-C-ethynyl-β-d-ribofuranose purine nucleoside library: Discovery of C7-deazapurine analogs as potent antiproliferative nucleosides” (Eur J Med Chem, 2018)
